ARFGAP1 inh: rat ARFGAP1 inhibition; Q62848; Arfgap1-stimulated ARF1 GTP hydrolysis, GDP FP detection; inhibition, % at 16.5 µM; hit rate 0.26% among 360,000; AID 651572;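 active = inhibition above a per-plate limit, mean inhibition of low control wells plus 3 SD, cut at about 25% in these data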
Target sequence (Q62848 1-136 limits assumed): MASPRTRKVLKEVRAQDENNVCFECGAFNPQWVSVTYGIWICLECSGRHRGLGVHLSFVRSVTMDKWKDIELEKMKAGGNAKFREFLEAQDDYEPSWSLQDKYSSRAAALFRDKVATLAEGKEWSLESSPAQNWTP
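Repeats: one replicate per compound; assay system: rat Arfgap1 catalytic domain, aa 1-136; times: enzyme reaction 120 min at 25 °C after 20 min preincubation; detection: FP of antibody-bound GDP Alexa 633 tracer, ex 620/em 688 nm; benchmarks: high control wells lacking Arfgap1, low control full reaction with DMSO; reagent: human ARF1(Δ1-17)-GTP substrate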
PAFAH2 FP inh: PAFAH2 (human) inhibition; recombinant PAFAH2, FP-rhodamine activity probe, fluorescence polarization; inhibition, % at 3.39 µM; hit rate 0.99% among 340,000; AID 492956;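 active = inhibition above the mean over all tested compounds plus 3 SD, cut at about 30% in these data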;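 note: inhibitors block probe labeling of enzyme so polarization drops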
pPAFAH FP inh: inhibitors of human plasma PAF acetylhydrolase (pPAFAH); recombinant pPAFAH, FP-rhodamine probe fluorescence polarization; Q13093; hit rate 1.5% among 330,000; inhibition, % at 3.39 µM;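 active = inhibition above the mean inhibition across the screen plus 3 SD, cut at about 25% in these data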;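 note: inhibitors block binding of the rhodamine activity-based probe so polarization drops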
Target sequence (Q13093 whole entry, looked up): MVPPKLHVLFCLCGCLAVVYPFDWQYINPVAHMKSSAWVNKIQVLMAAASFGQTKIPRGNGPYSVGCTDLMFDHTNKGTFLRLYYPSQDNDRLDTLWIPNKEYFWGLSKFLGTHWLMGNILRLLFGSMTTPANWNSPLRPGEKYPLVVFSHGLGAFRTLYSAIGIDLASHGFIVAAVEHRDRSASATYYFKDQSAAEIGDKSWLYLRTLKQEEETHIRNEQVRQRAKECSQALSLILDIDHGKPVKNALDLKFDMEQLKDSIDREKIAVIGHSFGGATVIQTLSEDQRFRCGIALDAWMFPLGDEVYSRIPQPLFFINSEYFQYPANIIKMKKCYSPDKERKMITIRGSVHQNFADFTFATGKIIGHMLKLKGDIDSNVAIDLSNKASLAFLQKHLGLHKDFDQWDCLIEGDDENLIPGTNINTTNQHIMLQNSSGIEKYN
PAFAH1B3 inh: PAFAH1B3 (human) inhibition; Q15102; AID 492972; hit rate 0.28% among 340,000; inhibition, % at 3.39 µM; recombinant PAFAH1B3, FP-rhodamine probe, fluorescence polarization;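 active = inhibition above the screen-wide average of all tested compounds plus 3 SD, cut at about 25% in these data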
ASAP1 inh: ASAP1 ArfGAP inhibition; Q9ULH1; ASAP1-stimulated ARF1 GTP hydrolysis, GDP FP detection; inhibition, % at 16.5 µM; hit rate 0.19% among 360,000; in the data active = inhibition above about 25%
PAFAH1B2 inh: inhibitors of human PAFAH1B2. inhibition, % at 3.39 µM. recombinant PAFAH1B2, FP-rhodamine activity probe, fluorescence polarization. hit rate 1.2% among 340,000. AID 492953. P68402;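 active = inhibition above the mean of all tested compounds plus 3 SD, cut at about 24% in these data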
Of the large screens only hits and unclear results are named; the others gave an inactive call. Shown are actives, neighbours in structure and some others; about 2.8% of the full set was active somewhere.

COc1ccc(C2Nc3cccc4cccc(c34)N2)cc1Br	none
O=C(OCc1cn([C@@H]2CN(C(=O)c3cccs3)[C@@H](c3ccccc3)C[C@H]2O)nn1)c1ccccc1	none (no result: PAFAH2 FP inh, pPAFAH FP inh, PAFAH1B3 inh, PAFAH1B2 inh)
O=S1(=O)CCOC[C@H](CC2CCCCC2)N1Cc1cccc(F)c1	PAFAH1B2 inh 24
Cc1csc(CNc2ncnc3ccc(-c4ccccc4Cl)cc23)c1	pPAFAH FP inh 29
O=C(O)c1ccc(Cl)c(S(=O)(=O)Nc2ccc(OCc3ccccc3)cc2)c1	PAFAH1B2 inh 26
CS(=O)(=O)c1ccc2nc(NC(=O)c3ccc(NS(=O)(=O)c4ccc(F)c(F)c4)cc3)sc2c1	none
CC(=O)Nc1ccc(C(=O)OCc2ccc(F)cc2)cc1	none
COC(=O)Cc1csc(Nc2ccc(F)c(Cl)c2)n1	pPAFAH FP inh 25
O=C1OC(c2cccs2)=N/C1=C/c1ccc(-c2cccc(C(=O)O)c2)o1	none (no result: pPAFAH FP inh)
CCN(CC)c1ccc(C=Nc2ccc(N(C)C)cc2)c(O)c1	none
C[C@@H]1CN([C@H](C)CO)C(=O)c2cccc(NC(=O)NC3CCCCC3)c2O[C@@H]1CN(C)C(=O)Nc1ccc(C(F)(F)F)cc1	PAFAH1B2 inh 64 (no result: ARFGAP1 inh, ASAP1 inh)
CC1CCc2[nH]c3ccc(C(=O)N(C)CC(=O)Nc4ccc(F)cc4)cc3c2C1 (stereo unspecified)	PAFAH2 FP inh 49, PAFAH1B2 inh 39
O=C1CCC(C(=O)O)N1 (stereo unspecified)	none
CCN(CC)CCCn1c2c(c(SCC(=O)Nc3cccc(C)c3C)nc1=O)CCC2	none
CCOC(=O)C1c2cccc(O)c2CCN1C(C)=O (stereo unspecified)	none (no result: PAFAH2 FP inh, pPAFAH FP inh, PAFAH1B3 inh, PAFAH1B2 inh)
c1ccc(COc2cccc(-c3cc4nc(NCc5ccc6c(c5)OCO6)ccn4n3)c2)cc1	none (no result: PAFAH2 FP inh, pPAFAH FP inh, PAFAH1B3 inh, PAFAH1B2 inh)
Cc1cccc(C)c1NC(=O)CNC(=O)c1ccc(N2CCCC2)c([N+](=O)[O-])c1	none
O=C(NCCc1ccccc1)c1nnc(CS(=O)(=O)c2ccccc2)o1	pPAFAH FP inh 28
CCOC(=O)c1ccc(N2CCN(c3ccc(F)cc3)CC2)c(NC(=O)Nc2cccc(OC)c2)c1	pPAFAH FP inh 29
CCOC(=O)C1CCN(C(=O)c2cc(S(=O)(=O)N3CCCCCC3)ccc2OC)CC1	none
CC(=O)Oc1ccccc1Cn1c(C)c(C(=O)NCc2ccc(F)cc2)sc1=O	none (no result: PAFAH2 FP inh, pPAFAH FP inh, PAFAH1B3 inh, PAFAH1B2 inh)
Cc1ccccc1C1CC(=O)Oc2cc(O)ccc21 (stereo unspecified)	PAFAH2 FP inh 40, pPAFAH FP inh 32, PAFAH1B3 inh 41, PAFAH1B2 inh 34 (no result: ARFGAP1 inh, ASAP1 inh)
Cc1ccc(S(=O)(=O)N2CCN(C(=O)N(c3ccccc3)c3ccccc3)CC2)cc1	PAFAH1B2 inh 26
O=C(Nc1ccc(Br)cc1)C1CCCN(C2=NS(=O)(=O)c3ccccc32)C1 (stereo unspecified)	none
CCOc1ccccc1NC(=O)CN1CCC(NC(=O)Nc2ccccc2)CC1	none
C[C@@H]1O[C@@H](OC2C(O)C(OCCc3ccc(O)c(O)c3)OC(CO)C2OC(=O)/C=C/c2ccc(O)c(O)c2)[C@H](O)[C@H](O)[C@H]1O (stereo partly specified)	pPAFAH FP inh 46 (no result: ARFGAP1 inh, PAFAH2 FP inh, PAFAH1B3 inh, ASAP1 inh, PAFAH1B2 inh)
O=C(O)c1ccccc1N=Nc1c(O)[nH]c2ccc([N+](=O)[O-])cc12	PAFAH2 FP inh 37 (no result: ARFGAP1 inh, ASAP1 inh)
Clc1ccc(OCCSCc2nc3ccccc3[nH]2)cc1	PAFAH1B2 inh 31
Cc1ccc(C)c(S(=O)(=O)N2CCN(C(=O)CCNS(=O)(=O)c3ccc(C)c(C)c3)CC2)c1	pPAFAH FP inh 27
O=C1C=C(Nc2ccccc2C(=O)O)c2ccccc2C1=O	PAFAH2 FP inh 39, PAFAH1B3 inh 59
COc1ccc(-c2csc(/C(C#N)=C\c3ccc(O)c([N+](=O)[O-])c3)n2)cc1OC	none
CCC(C)c1c(NS(=O)(=O)c2ccc(C)cc2)o[nH]c1=O (stereo unspecified)	none (no result: pPAFAH FP inh)
COC(=O)c1sccc1NC(=O)Nc1ccccc1Cl	none (no result: pPAFAH FP inh)
CC(C)CNC(=O)C1(C)CCCN1C(=O)c1ccc2ccccc2n1 (stereo unspecified)	none (no result: PAFAH2 FP inh, pPAFAH FP inh, PAFAH1B3 inh, PAFAH1B2 inh)
N#Cc1ccccc1NC(=O)C(=O)NCCCN1CCCC1=O	none
O=C1C=C(Nc2cccc3cccnc23)c2ccccc2C1=O	pPAFAH FP inh 34
Cc1nn(CC(=O)NCCC2=CCCCC2)c(C)c1[N+](=O)[O-]	none
COc1ccc(NC(=O)O/N=C/c2ccc(Br)cc2)cc1	PAFAH1B2 inh 46
O=C1N(CN2CCOCC2)c2ccccc2C12OCC(CCl)O2 (stereo unspecified)	none
COc1ccc(CNC(=O)C(=O)NCC2OCCCN2S(=O)(=O)c2cccs2)cc1 (stereo unspecified)	PAFAH1B2 inh 27
Cc1nc2cc3ccccc3cc2c(=O)[nH]1	pPAFAH FP inh 27
CC(C)NC(=O)C1(C)CCN1C(=O)c1ccc(F)c(Cl)c1 (stereo unspecified)	none (no result: PAFAH2 FP inh, pPAFAH FP inh, PAFAH1B3 inh, PAFAH1B2 inh)
O=c1c2c3c(sc2nc2n1N=C(c1cccs1)CS2)CCCC3	none
CCOCCCNC(=O)Cc1c(C(=O)O)[nH]c2ccc(Cl)cc12	PAFAH1B2 inh 30
CC(OC(=O)c1cc(Br)ccc1O)C(=O)Nc1ccc(S(=O)(=O)N2CCCC2)cc1 (stereo unspecified)	pPAFAH FP inh 26
CCn1ncc2c(=O)c(C(=O)c3ccccc3)c[nH]c21	none (no result: PAFAH2 FP inh, pPAFAH FP inh, PAFAH1B3 inh, PAFAH1B2 inh)
Brc1ccc(CSc2nccn2-c2ccccc2)cc1	PAFAH1B2 inh 24
CCCCn1c(CCC(=O)O)ccc1-c1cccs1	pPAFAH FP inh 28
O=C1/C(=C\c2ccco2)SC(=S)N1c1ccccc1	pPAFAH FP inh 29
O=C(COC(=O)c1ccco1)Nc1cccc(S(=O)(=O)N2CCOCC2)c1	none (no result: PAFAH2 FP inh, pPAFAH FP inh, PAFAH1B3 inh, PAFAH1B2 inh)
O=C(Cc1ccccc1)Nc1ccc(N2CCOCC2)cc1	none
COc1ccc(C(=O)ON=C2CCN(c3ccc([N+](=O)[O-])cc3)CC2)cc1	PAFAH2 FP inh 89
COc1ccc(CCNC(=O)c2ccc3c(c2)S(=O)(=O)N=C2CCCCCN23)cc1	none
O=C(Cn1cnc2scc(-c3cccc([N+](=O)[O-])c3)c2c1=O)NCc1ccco1	pPAFAH FP inh 26
NC1=C(Cl)C(=O)c2ccc(S(N)(=O)=O)cc2C1=O	PAFAH2 FP inh 48, PAFAH1B3 inh 69, ASAP1 inh 57, PAFAH1B2 inh 25 (no result: pPAFAH FP inh)
CC(C)NC(=O)Cn1c(=O)n(CC(=O)N2CCCCC2)c(=O)c2sccc21	none
CC(C)CNC(=O)c1cccc(NC(=O)CSc2ccc(Cl)cc2)c1	PAFAH1B2 inh 30
CN1CCC(=O)N(CCSc2ccc(Br)cc2)CC1	PAFAH1B2 inh 26
O=C(O)c1ccccc1/C=N/Nc1ccc(S(=O)(=O)N2CCOCC2)cc1[N+](=O)[O-]	none
NC1=C(Cl)C(=O)c2ccccc2C1=O	none (no result: pPAFAH FP inh)
O=[N+]([O-])c1cc2oc3c(c2c(C=NCc2ccncc2)c1O)CCCC3	PAFAH2 FP inh 37, PAFAH1B3 inh 26 (no result: ARFGAP1 inh, pPAFAH FP inh, ASAP1 inh)
COc1ccc(C)cc1NC(=O)CCNS(=O)(=O)c1ccc2c(c1)CC(C)N2C(C)=O (stereo unspecified)	none
CC(C)(C)c1nc2scc(-c3cccs3)c2c(=O)o1	none
CC(=O)c1sc(NC(=O)C2(F)C(F)(F)C(F)(F)C(F)(F)C(F)(F)C2(F)F)nc1C	PAFAH1B2 inh 39
Cc1ccc(NCC(=O)N=Nc2c(O)[nH]c3ccc([N+](=O)[O-])cc23)cc1	pPAFAH FP inh 25 (no result: PAFAH2 FP inh, PAFAH1B3 inh, PAFAH1B2 inh)

Screens (PubChem)
